Data set [1] relates to HIF-1α levels in MCF7 cells. Briefly: Cellular HIF-1α levels. Type of data set: cell-based, human. Particulars: 24 hours.
Data set [2] has as its system histone methylation marks in KYSE150 cells. The data set can be described thus: Western blotting of histone methylation marks in KYSE150 cells. The class given is cell-based. The conditions noted are these: 48 hours. The method in brief:
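KYSE150 cells received DMSO, DFO 150 μM or DMOG 1 mM as positive controls for Fe²⁺/α-ketoglutarate hydroxylase inhibition, or test compound at 5, 10 or 15 μM, for 48 h. Histone methylation marks were assessed by Western blot, with histone levels based on coomassie stain.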

Data set [3] in a line: Stability in KYSE150 cell growth media. Type of data set: in vitro ADME. Particulars: 37 °C, 48 hours, extraction with 3:1 chloroform:isopropanol.
For data set [4], the system named is H3K4me3 and H3K9me3 levels in MCF7 cells. Type of data set: cell-based, human.
For the next data set, the target named is T1, human JMJD2C(1–420) (Homo sapiens, UniProt Q9H3R0).
T1 sequence (Q9H3R0 1-420): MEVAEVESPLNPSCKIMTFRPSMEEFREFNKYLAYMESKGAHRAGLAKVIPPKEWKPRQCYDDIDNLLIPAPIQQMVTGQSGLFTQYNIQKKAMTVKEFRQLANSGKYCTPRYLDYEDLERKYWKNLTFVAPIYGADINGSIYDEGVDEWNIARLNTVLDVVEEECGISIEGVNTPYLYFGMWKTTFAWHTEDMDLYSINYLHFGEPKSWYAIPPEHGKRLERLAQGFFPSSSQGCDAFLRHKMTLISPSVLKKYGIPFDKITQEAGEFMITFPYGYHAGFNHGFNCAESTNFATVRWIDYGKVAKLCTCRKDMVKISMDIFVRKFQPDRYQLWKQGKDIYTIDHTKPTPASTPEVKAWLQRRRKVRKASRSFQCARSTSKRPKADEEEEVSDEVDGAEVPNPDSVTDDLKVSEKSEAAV
Type of data set: biochemical. Particulars: at up to 50 μM, the highest concentration tested.

In data set [5] the test system is JMJD2C(1–420)-GFP fusion protein in HeLa cells. The data set can be described thus: H3K9me3 immunostaining in HeLa cells ectopically expressing JMJD2C. Type of data set: cell-based, human. Particulars: 10 μM, 48 hours. In short, it runs like this:
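HeLa cells were transfected with JMJD2C(1–420)-GFP, then treated with DMSO or 10 μM test compound. After 48 h they were immunostained with anti-H3K9me3 antibody and DAPI nuclear stain. H3K9me3 was compared in GFP-transfected cells.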

Data set [6] concerns JMJD2C-sensitive oesophageal carcinoma cell line KYSE150. The data set can be described thus: KYSE150 growth inhibition assay. Type of data set: cell-based. The conditions noted are these: read-out: GI50, KYSE150 cell growth; treatment for 48 hours.
Data set [7] addresses FAD-dependent demethylase, LSD1 (Homo sapiens, UniProt O60341). Briefly: LSD1 enzyme inhibition in vitro. The class given is biochemical. Particulars: at up to 50 μM, the highest concentration tested.
Data set [8] addresses T2, JMJD2A (H3K9me3 and H3K36me3 demethylase) (Homo sapiens, UniProt O75164).
T2 sequence (O75164 1-1064): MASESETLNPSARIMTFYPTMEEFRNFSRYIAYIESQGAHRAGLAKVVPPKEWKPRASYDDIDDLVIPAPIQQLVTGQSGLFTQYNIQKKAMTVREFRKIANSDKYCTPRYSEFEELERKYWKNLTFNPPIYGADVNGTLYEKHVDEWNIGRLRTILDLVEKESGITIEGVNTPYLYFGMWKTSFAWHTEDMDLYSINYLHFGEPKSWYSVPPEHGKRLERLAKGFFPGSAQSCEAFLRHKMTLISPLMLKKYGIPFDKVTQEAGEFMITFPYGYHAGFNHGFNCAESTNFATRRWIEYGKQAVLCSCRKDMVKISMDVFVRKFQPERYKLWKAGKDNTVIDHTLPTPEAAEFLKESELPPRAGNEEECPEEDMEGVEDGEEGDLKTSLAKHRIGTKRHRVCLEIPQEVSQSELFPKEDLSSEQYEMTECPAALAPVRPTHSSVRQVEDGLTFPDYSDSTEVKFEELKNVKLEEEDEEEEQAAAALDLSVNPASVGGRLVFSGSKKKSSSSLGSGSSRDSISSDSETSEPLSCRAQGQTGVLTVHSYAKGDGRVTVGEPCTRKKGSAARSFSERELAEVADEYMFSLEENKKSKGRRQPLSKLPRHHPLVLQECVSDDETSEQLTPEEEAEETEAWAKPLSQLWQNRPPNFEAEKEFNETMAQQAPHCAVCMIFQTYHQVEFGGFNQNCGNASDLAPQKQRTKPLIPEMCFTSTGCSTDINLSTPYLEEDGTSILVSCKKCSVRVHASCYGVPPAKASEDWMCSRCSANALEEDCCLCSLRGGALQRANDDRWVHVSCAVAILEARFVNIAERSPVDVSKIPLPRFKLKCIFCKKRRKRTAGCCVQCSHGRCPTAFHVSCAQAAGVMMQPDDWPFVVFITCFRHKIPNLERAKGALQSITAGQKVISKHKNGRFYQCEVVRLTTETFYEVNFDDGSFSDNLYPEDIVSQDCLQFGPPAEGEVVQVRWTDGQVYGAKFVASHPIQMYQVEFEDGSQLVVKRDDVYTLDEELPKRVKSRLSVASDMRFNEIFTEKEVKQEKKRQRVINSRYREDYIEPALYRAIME
The data set can be described thus: JMJD2A enzyme inhibition in vitro. The class given is biochemical. Particulars: at up to 50 μM, the highest concentration tested.

The next data set deals with C2C12 cells. Briefly: Myotube formation in C2C12 cells. Type of data set: cell-based. The conditions noted are these: C2C12 cells in differentiation media, 6 days. The method in brief: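 C2C12 cells in differentiation media were given DMSO or test compound at 1, 2 or 4 μM. After 6 days they were immunostained with anti-myosin heavy chain antibody plus DAPI. MHC-positive myotubes were scored from the images.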

In data set [9] the test system is H3K4me3 and H3K9me3 levels in KYSE150 cells. The class given is cell-based. In short, it runs like this: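 KYSE150 cells were immunostained for H3K4me3 and H3K9me3 in a quantitative image-based assay. Image quantification gave half-maximal effective concentrations for each mark.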
In data set [10] the test system is UTX-targeted genes Myog and CKm in C2C12 cells. The data set can be described thus: RT-PCR of UTX-targeted genes during myogenesis. The class given is cell-based. Particulars: differentiating C2C12 myoblast, 1, 2 and 4 μM, 6 days. The method in brief: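 Differentiating C2C12 myoblasts were given DMSO or test compound (1, 2, 4 μM) in differentiation media. mRNA was collected after 6 days, and RT-PCR measured Myog and Ckm.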

The subject of data set [11] is class I or class II HDACs. The data set can be described thus: HDAC enzyme inhibition in vitro. Type of data set: biochemical. Particulars: at up to 50 μM, the highest concentration tested.
Where [12] appears, read: DFO at 150 μM, DMOG at 1 and 2 mM.

Read-outs that look alike come from different tables or passages of the source.

As to `COC(=O)CNC(=O)C(=O)OC` [DMOG], the “cellular HIF-1α levels” value in [1] (setting [12]) is listed as “significantly increased”.

In general, EC50 refers to the concentration giving half of the maximal effect. One may read the GI50 as the concentration giving 50% growth inhibition. As to `COC(=O)/C=C/C(=O)N(O)CCCCNCc1ccc(COC(=O)Nc2cccc3ccccc23)cc1` [Methylstat, methylstat], the “methylation of H3K4, H3K9, H3K27 and H3K36 (Western blotting)” value in data set [2] (KYSE150 cells, 5, 10 and 15 μM, concentration-dependent) is listed as “induces hypermethylation”. Further, the “cellular levels of H3K79me3 and H4K20me3” value in data set [2] (KYSE150 cells) is on record as “induces increased cellular levels”. For the same molecule, in data set [3], the “recovered unchanged after incubation in cell growth media” value came to 88%. Moreover, the entries for the “increase of the H3K9me3 mark” value in [4] and in [9] were 4.5 fold and 10.8 fold, respectively. The concentration giving a half-maximal response (EC50) is 6.7 µM in data set [4] (read-out: EC50 for H3K4me3), 6.3 µM in data set [4] (read-out: EC50 for H3K9me3), 10.3 µM in data set [9] (read-out: EC50 for H3K4me3) and 8.6 µM in data set [9] (read-out: EC50 for H3K9me3). For the same molecule, the “inhibition of enzymatic activity of JMJD2C” value against human JMJD2C(1–420) is given as “does not inhibit”. In addition, in data set [1] (at up to 15 μM, the highest concentration tested), the “cellular HIF-1α levels” value is listed as “did not affect”. Moreover, the “reduction of H3K9me3 level by JMJD2C(1–420)-GFP” value in [5] was “reversed”. For the same molecule, the GI50 in data set [6] was about 5.1 µM. Further, the “inhibition of enzymatic activity of LSD1” value in data set [7] is on record as “does not inhibit”. Moreover, in data set [8], the “inhibition of enzymatic activity of JMJD2A” value is reported as “does not inhibit”. Moreover, the “concentration sufficient to prevent the formation of MHC-positive myotubes” value in the data set with C2C12 cells was determined as 2 µM. Besides, in data set [10], the “expression of UTX-targeted genes Myog and CKm (RT-PCR)” value is given as “loss of expression”. In addition, in [11], the “inhibition of enzymatic activity of HDACs” value is given as “does not inhibit”.

Consider `CC(=O)N(O)CCCCCNC(=O)CCC(=O)N(O)CCCCCNC(=O)CCC(=O)N(O)CCCCCN` [DFO, desferoxamine], for which, in [1] (setting [12]), the “cellular HIF-1α levels” value is recorded as “significantly increased”.

Values taken from PMC3133600 (Journal of the American Chemical Society, 2011).
